According to ChEMBL document CHEMBL1938288, “Discovery, synthesis, and pharmacological evaluation of spiropiperidine hydroxamic acid based derivatives as structurally novel histone deacetylase (HDAC) inhibitors” (J Med Chem, 2011):
The source made the active and inactive calls. The rule behind the calls is not given here.

Legend:
[1] = test system: Mus musculus; test: Increase of histone H4 cetylation in human HCT116 cells xenografted in CD1 mouse at 35 to 150 mg/kg, po administered for 5 days/week for 17 days by immunohistochemistry; format: functional, organism-based; settings: HCT-116
Method in brief: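 Xenograft tumours from the oral efficacy study were collected 2 h after the last dose. They were formalin-fixed, paraffin-embedded, unmasked in TEG buffer pH 9, treated 5 min with 3% H2O2, and incubated overnight at 4 °C with anti-acetyl-histone H4. Staining was developed by HRP detection with hematoxylin counterstain. Positive cells and signal intensity were compared with vehicle.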

[2] = molecular target: T1, Histone deacetylase 8 (Homo sapiens, UniProt Q9BY41); test: Inhibition of HDAC8 using carboxyfluorescein-labeled peptide as substrate after 17 hrs by fluorescence assay
T1 sequence (Q9BY41 whole entry): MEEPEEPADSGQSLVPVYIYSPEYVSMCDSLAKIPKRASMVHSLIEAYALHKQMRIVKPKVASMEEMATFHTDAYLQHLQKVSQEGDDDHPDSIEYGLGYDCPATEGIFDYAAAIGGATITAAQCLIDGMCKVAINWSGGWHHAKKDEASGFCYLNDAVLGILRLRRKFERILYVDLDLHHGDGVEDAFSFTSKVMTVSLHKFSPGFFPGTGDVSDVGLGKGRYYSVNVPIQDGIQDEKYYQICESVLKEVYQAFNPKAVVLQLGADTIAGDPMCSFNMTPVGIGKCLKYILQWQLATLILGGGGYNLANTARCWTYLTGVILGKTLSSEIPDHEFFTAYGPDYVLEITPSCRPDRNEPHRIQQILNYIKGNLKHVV
Method in brief: (§1)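 Purified HDAC isoforms incubated with compound and 1 μM carboxyfluorescein-labelled peptide for 17 h at 25 °C. Reaction stopped with HEPES/0.08% SDS. Substrate and product separated electrophoretically and read by fluorescence. Run in duplicate. IC50 from 12-point curves by nonlinear regression.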

[3] = Volume of distribution at steady state in CD1 mouse at 5 mg/kg, iv and 15 mg/kg, po; format: ADME, organism-based; settings: in vivo, read-out: Vdss
Method in brief: (§2)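 Single dose to male CD-1 mice, either iv at 5 mg/kg or oral at 15 mg/kg. Plasma pharmacokinetic parameters were calculated from these dosings.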

[4] = test system: HCT-116; test: Antiproliferative activity against human HCT116 cells after 72 hrs by CellTiter-Glo luminescent cell viability assay; format: functional, cell-based; settings: HCT-116, 72 h
Method in brief: (§3)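 Cells in exponential growth exposed to a range of inhibitor concentrations for 72 h. CellTiter-Glo reagent added, mixed 2 min to lyse cells, luminescence read 10 min later. IC50 derived from the concentration–response. Replicates n ≥ 2, mean shown.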

[5] = test system: HCT-116; test: Cell cycle arrest in human HCT116 cells assessed as accumulation at G0/G1 phase at 1 to 3 uM after 24 hrs by flow cytometry; format: functional, cell-based; settings: in the assay text read “G2/M phase” for “G0/G1 phase”
Method in brief: (§4)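 HCT-116 cells treated for 24 h at several concentrations. Harvested, fixed in 70% ethanol at -20 °C, RNase treated (1 mg/mL), stained with propidium iodide. DNA content measured by flow cytometry to give phase distribution, including the subG1 population.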

[6] = Cmax in CD1 mouse at 5 mg/kg, iv; format: ADME, organism-based; parameters: dose 5 mg/kg, route intravenous; settings: in vivo; method in brief: as §2
[7] = test system: HCT-116; test: Cell cycle arrest in human HCT116 cells assessed as accumulation at G2M phase at 1 to 3 uM after 24 hrs by flow cytometry; format: functional, cell-based; method in brief: as §4
[8] = test system: HCT-116; test: Cell cycle arrest in human HCT116 cells assessed as decrease in G2/M phase cells at 0.3 uM after 24 hrs by flow cytometry; format: functional, cell-based; method in brief: as §4
[9] = test system: HCT-116; test: Antitumor activity against human HCT116 cells xenografted in CD1 nude mouse assessed as reduced tumor volume 150 mg/kg, po administered for 5 days/week for 17 days; format: functional
Method in brief: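 Female CD-1 nude mice bearing subcutaneous flank HCT-116 tumours (5 × 10⁶ cells injected). Dosing began at about 100 mm³ tumour volume. Given orally at 35–150 mg/kg in water with 5% DMSO and 9.5% encapsin, 5 days/week for 17 days. Tumour volume tracked against vehicle controls. T/C = mean relative tumour volume treated / control.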

[10] = molecular target: Histone deacetylase 3 (Homo sapiens, UniProt O15379); test: Inhibition of HDAC3 using carboxyfluorescein-labeled peptide as substrate after 17 hrs by fluorescence assay; method in brief: as §1
[11] = Cmax in CD1 mouse at 15 mg/kg, po; format: ADME, organism-based; parameters: dose 15 mg/kg, route oral; settings: in vivo; method in brief: as §2
[12] = Plasma clearance in CD1 mouse at 5 mg/kg, iv and 15 mg/kg, po; format: ADME, organism-based; method in brief: as §2
[13] = Oral bioavailability in CD1 mouse at 15 mg/kg; format: ADME, organism-based; settings: in vivo; method in brief: as §2
[14] = test system: K562; test: Antiproliferative activity against human K562 cells after 72 hrs by CellTiter-Glo luminescent cell viability assay; format: functional, cell-based; settings: K562, 72 h; method in brief: as §3
[15] = AUC (0 to infinity) in CD1 mouse at 5 mg/kg, iv; format: ADME, organism-based; parameters: time infinity, dose 5 mg/kg, route intravenous; settings: plasma; method in brief: as §2
[16] = test system: HCT-116; test: Cell cycle arrest in human HCT116 cells assessed as decrease in S phase cells at 0.3 uM after 24 hrs by flow cytometry; format: functional, cell-based; method in brief: as §4
[17] = Tmax in mouse; format: ADME, organism-based; settings: in vivo
[18] = species on record: Mus musculus; test: Hepatic blood flow in mouse; format: ADME, organism-based, Liver

Chain of Histone deacetylase 3 (O15379 whole entry): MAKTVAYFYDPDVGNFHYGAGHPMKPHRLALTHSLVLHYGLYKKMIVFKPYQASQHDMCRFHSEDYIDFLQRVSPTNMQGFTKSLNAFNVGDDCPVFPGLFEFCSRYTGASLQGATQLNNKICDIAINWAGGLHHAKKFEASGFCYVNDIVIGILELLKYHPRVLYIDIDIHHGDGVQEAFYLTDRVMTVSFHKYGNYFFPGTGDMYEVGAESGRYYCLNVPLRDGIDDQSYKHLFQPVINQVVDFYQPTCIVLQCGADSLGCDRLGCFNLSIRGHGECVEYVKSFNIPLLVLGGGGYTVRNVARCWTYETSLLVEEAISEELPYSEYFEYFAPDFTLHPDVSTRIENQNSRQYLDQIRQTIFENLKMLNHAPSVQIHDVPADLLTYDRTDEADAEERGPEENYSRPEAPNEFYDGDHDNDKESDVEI

IC50 [2]: 1760 nM | Vd [3]: 8.9 L/kg | IC50 [4]: 477 nM | Cmax [6]: 12.5 µM | IC50 [10]: 9.4 nM | Cmax [11]: 823 nM | clearance [12]: 98 mL/min/kg | bioavailability [13]: 31.5% | IC50 [14]: 399 nM | AUC(0-inf) [15]: 847 ng·h/mL | Tmax [17]: 15 min | QH [18]: 5.4 L/h/kg
SMILES: O=C(/C=C/c1ccc2c(c1)C(=O)CC1(CCN(Cc3ccccc3)CC1)O2)NO
Activity [1]: Active | Activity [5]: Active | Activity [7]: Active | Activity [8]: Active | T/C [9]: 0.3 | Activity [16]: Active
